Data set [1] in a line: Plasma half life in beagles after iv administration of 5 mg/kg. It counts as ADME, organism-based, Canis lupus familiaris. On the set-up: dose 5 mg/kg, route intravenous. To be noted: beagle, dog. A digest of the protocol: (§1)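 Male beagles dosed intravenously (5 mg/kg for these lines), 2–5 animals. Blood half-life measured in hours after iv dosing; % bioavailability reported alongside.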

The target of data set [2] is T1, 3-oxo-5-alpha-steroid 4-dehydrogenase 2 (Homo sapiens, UniProt P31213).
T1 sequence (P31213 whole entry): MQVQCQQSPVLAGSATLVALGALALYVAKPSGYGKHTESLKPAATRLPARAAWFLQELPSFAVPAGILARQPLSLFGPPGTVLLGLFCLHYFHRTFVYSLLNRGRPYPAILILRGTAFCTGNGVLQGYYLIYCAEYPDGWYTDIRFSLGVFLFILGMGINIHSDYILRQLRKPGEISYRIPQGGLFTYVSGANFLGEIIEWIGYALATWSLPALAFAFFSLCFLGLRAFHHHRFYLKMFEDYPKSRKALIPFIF
Description: Inhibitory activity measured on human steroid 5-alpha-reductase type 2.

A further data set deals with Rattus norvegicus. Description: % reduction in prostate weight when compared with T-treated controls was measured in castrated rat at 10 mg/kg/day po administration. It counts as functional, Prostate gland. In outline:
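Castrated male rats, 8 per group, given 10 mg/kg/day orally alongside testosterone. The readout is ventral prostate weight reduction versus testosterone-treated controls, expressed relative to finasteride run as an internal standard in each experiment.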

Data set [3] can be described thus: Inhibition of recombinant human adrenal 3-beta-hydroxy-delta-5-steroid dehydrogenase.
Data set [4] in a line: Bioavailability in dog (Beagle) at t1/2 (dose 5 mg/kg i.v.). It counts as ADME, organism-based, Canis lupus familiaris. To be noted: in vivo, iv, 5 mg/kg. A digest of the protocol:
as §1

Data set [5] deals with T2, 3-oxo-5-alpha-steroid 4-dehydrogenase 1 (Homo sapiens, UniProt P18405).
T2 sequence (P18405 whole entry): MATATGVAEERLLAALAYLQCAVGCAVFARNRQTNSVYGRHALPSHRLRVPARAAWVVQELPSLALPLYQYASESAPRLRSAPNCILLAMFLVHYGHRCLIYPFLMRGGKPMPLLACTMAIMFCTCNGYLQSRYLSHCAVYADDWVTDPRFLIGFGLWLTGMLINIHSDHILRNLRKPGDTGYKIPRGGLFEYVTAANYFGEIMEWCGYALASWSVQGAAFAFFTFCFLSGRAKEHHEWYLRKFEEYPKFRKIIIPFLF
Nature of the data set: Inhibition of recombinant steroid 5-alpha-reductase type I.

Take `C[C@]12CCC(=O)C(Cl)=C1NCC1C2CC[C@@]2(C)C1CC[C@@H]2C(=O)NC1(c2ccc(Cl)cc2)CCCC1` (stereo partly specified): the half-life (commonly how long it takes for the measured level to halve) in data set [1] was 19 h. Further, in data set [2], the IC50 (as a rule, the concentration that gives 50% inhibition) is under 0.1 nM. Also, the “Reduction of prostate weight” value with Rattus norvegicus was determined as 49%. The Ki (commonly the dissociation constant of the complex between target and ligand, obtained from inhibition or displacement) was determined as 490 nM in data set [3] and 0.6 nM in data set [5]. In addition, the bioavailability (commonly the share of a dose that reaches the circulation, judged against a reference dose that is usually intravenous) in data set [4] came out at 74%.

The record behind these values is ChEMBL document CHEMBL1128432, “Structure-activity relationships for inhibition of type 1 and 2 human 5 alpha-reductase and human adrenal 3 beta-hydroxy-delta 5-steroid dehydrogenase/3-keto-delta 5-steroid isomerase by 6-azaandrost-4-en-3-ones: optimization of the C17 substituent” (J Med Chem, 1995).
